Laboratory results from ChEMBL document CHEMBL4043193, “Cytotoxic effect of sanguiin H-6 on MCF-7 and MDA-MB-231 human breast carcinoma cells” (2017).
Activity calls are given as the source filed them. The calls are words filed in the database; no cut-off is given here.

Key:
MCF7 [1] = assay: Induction of apoptosis in human MCF7 ER-positive cells assessed as increase in Bax to Bcl-2 ratio at 50 to 100 uM after 24 hrs by Western blot analysis
MCF7 [2] = assay: Induction of apoptosis in human MCF7 ER-positive cells assessed as increase in cleaved caspase-8 levels at 50 to 100 uM after 24 hrs by Western blot analysis; assay type: functional, cell-based
Method in brief: (§1)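 Western blot of whole cells after 24 h exposure (MCF-7 at 50 or 100; MDA-MB-231 at 25 or 50). Probed for cleavage of caspase-8, -9, -3 and PARP, and for Bax and Bcl-2 expression. The Bax:Bcl-2 ratio is derived from the same blots.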

MDA-MB-231 [3] = assay: Induction of apoptosis in human MDA-MB-231 ER-negative cells assessed as increase in cleaved caspase-8 levels at 25 to 50 uM after 24 hrs by Western blot analysis; assay type: functional, cell-based
Method in brief: as §1

MCF7 [4] = assay: Cytotoxicity against human MCF7 ER-positive cells assessed as decrease in cell viability at 5 to 100 uM after 24 hrs by EZ-Cytox assay; assay type: functional, cell-based
MDA-MB-231 [5] = assay: Cytotoxicity against human MDA-MB-231 ER-negative cells assessed as decrease in cell viability at 5 to 100 uM after 24 hrs by EZ-Cytox assay; assay type: functional, cell-based
MDA-MB-231 [6] = assay: Induction of apoptosis in human MDA-MB-231 ER-negative cells assessed as increase in cleaved caspase-3 levels at 25 to 50 uM after 24 hrs by Western blot analysis; assay type: functional, cell-based
Method in brief: as §1

MCF7 [7] = assay: Induction of apoptosis in human MCF7 ER-positive cells at 100 uM after 24 hrs by Annexin-V/propidium iodide staining-based cytometry relative to control; assay type: functional
Method in brief: (§2)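 Cells exposed 24 h (MCF-7 at 50 or 100; MDA-MB-231 at 25 or 50), then stained with Alexa Fluor 488 annexin V conjugate for externalized phosphatidylserine and examined by fluorescence imaging. The read-out is the percentage of annexin-V-positive cells in a total cell count.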

MCF7 [8] = assay: Cytotoxicity against human MCF7 ER-positive cells assessed as cell viability at 100 uM after 24 hrs by EZ-Cytox assay relative to control; assay type: functional; settings: MCF7, 24 h, read-out: Activity
MCF7 [9] = assay: Induction of apoptosis in human MCF7 ER-positive cells assessed as increase in PARP levels at 50 to 100 uM after 24 hrs by Western blot analysis; assay type: functional, cell-based
Method in brief: as §1

MDA-MB-231 [10] = assay: Induction of apoptosis in human MDA-MB-231 ER-negative cells assessed as increase in Bax to Bcl-2 ratio at 25 to 50 uM after 24 hrs by Western blot analysis
MDA-MB-231 [11] = assay: Induction of apoptosis in human MDA-MB-231 ER-negative cells at 50 uM after 24 hrs by Annexin-V/propidium iodide staining-based cytometry relative to control; assay type: functional
Method in brief: as §2

MCF7 [12] = assay: Cytotoxicity against human MCF7 ER-positive cells assessed as decrease in cell viability after 24 hrs by EZ-Cytox assay; assay type: functional, cell-based
MCF7 [13] = assay: Induction of apoptosis in human MCF7 ER-positive cells assessed as increase in cleaved caspase-3 levels at 50 to 100 uM after 24 hrs by Western blot analysis; assay type: functional, cell-based
Method in brief: as §1

MDA-MB-231 [14] = assay: Induction of apoptosis in human MDA-MB-231 ER-negative cells assessed as increase in cleaved caspase-9 levels at 25 to 50 uM after 24 hrs by Western blot analysis; assay type: functional, cell-based
Method in brief: as §1

MCF7 [15] = assay: Induction of apoptosis in human MCF7 ER-positive cells assessed as increase in Bax expression levels at 50 to 100 uM after 24 hrs by Western blot analysis; assay type: functional, cell-based
Method in brief: as §1

MDA-MB-231 [16] = assay: Cytotoxicity against human MDA-MB-231 ER-negative cells assessed as decrease in cell viability after 24 hrs by EZ-Cytox assay; assay type: functional, cell-based
MDA-MB-231 [17] = assay: Induction of apoptosis in human MDA-MB-231 ER-negative cells assessed as increase in PARP levels at 25 to 50 uM after 24 hrs by Western blot analysis; assay type: functional, cell-based
Method in brief: as §1

MDA-MB-231 [18] = assay: Induction of apoptosis in human MDA-MB-231 ER-negative cells assessed as decrease in Bcl-2 expression levels at 25 to 50 uM after 24 hrs by Western blot analysis; assay type: functional, cell-based
Method in brief: as §1

MDA-MB-231 [19] = assay: Cytotoxicity against human MDA-MB-231 ER-negative cells assessed as cell viability at 100 uM after 24 hrs by EZ-Cytox assay relative to control; assay type: functional; settings: MDA-MB-231, 24 h, read-out: Activity

O=C(O[C@@H]1O[C@@H]2COC(=O)c3cc(O)c(O)c(O)c3-c3c(cc(O)c(O)c3O)C(=O)O[C@H]2[C@@H]2OC(=O)c3cc(O)c(O)c(O)c3-c3c(cc(O)c(O)c3O)C(=O)O[C@@H]12)c1cc(O)c(O)c(Oc2c(O)c(O)c(O)c3c2C(=O)O[C@H]2[C@@H]4OC(=O)c5cc(O)c(O)c(O)c5-c5c(cc(O)c(O)c5O)C(=O)O[C@H]4[C@@H](OC(=O)c4cc(O)c(O)c(O)c4)O[C@@H]2COC(=O)c2cc(O)c(O)c(O)c2-3)c1
Bax/Bcl-2 ratio (MCF7 [1]): Active | Activity (MCF7 [2]): Active | Activity (MDA-MB-231 [3]): Active | Activity (MCF7 [4]): Active | Activity (MDA-MB-231 [5]): Active | Activity (MDA-MB-231 [6]): Active | Activity (MCF7 [7]): 33.7% | viability at 100 µM (MCF7 [8]): 69% | Activity (MCF7 [9]): Active | Bax/Bcl-2 ratio (MDA-MB-231 [10]): Active | Activity (MDA-MB-231 [11]): 40.7% | Activity (MCF7 [12]): Dose-dependent effect | Activity (MCF7 [13]): Active | Activity (MDA-MB-231 [14]): Active | Activity (MCF7 [15]): Active | Activity (MDA-MB-231 [16]): Dose-dependent effect | Activity (MDA-MB-231 [17]): Active | Activity (MDA-MB-231 [18]): Active | viability at 100 µM (MDA-MB-231 [19]): 63%
